Results taken from ChEMBL document CHEMBL3797027, “Potent anti-proliferative actions of a non-diuretic glucosamine derivative of ethacrynic acid” (Bioorg Med Chem Lett, 2016).
pIC50: −log10 of the molar value. Activity calls are given as the source filed them. No cut-off for these calls is given here.

Columns and labels:
[1] = Potency index, ratio of IC50 for ethacrynic acid to IC50 for test compound for cytotoxic activity against human HT1080 cells assessed as inhibition of cell proliferation incubated for 72 hrs by MTT assay; format: functional, HT-1080
How it was run: (§1)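 Index is the reference IC50 divided by the test IC50. Both IC50s were taken from MTT cell survival curves, each as mean ± SD of three independent experiments.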

[2] = system: MDA-MB-231; test: Reduction in cellular total thiol levels in human MDA-MB-231 cells incubated for 3 hrs by Ellman's reagent based assay; format: functional, cell-based
How it was run: (§2)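 Cells exposed to 0–40 µM compound for 3 h, then trypsinized. Total thiols in cell extracts were quantified with Ellman's reagent.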

[3] = system: HCT-116; test: Reduction in cellular total thiol levels in human HCT116 cells at 40 uM incubated for 3 hrs by Ellman's reagent based assay; format: functional; how it was run: as §2
[4] = system: HCT-116; test: Induction of ROS generation in human HCT116 cells at 20 and 40 uM incubated for 3 hrs by DCFDA staining based flow cytometry; format: functional, cell-based
How it was run: (§3)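 Cells were exposed for 3 h to compound, or to 25 µM H2O2 as positive control. Where indicated, 3 mM N-acetylcysteine was given 1 h before treatment. Pellets were stained with DCF-DA for 30 min, and intracellular ROS was read as fluorescence shift by flow cytometry against untreated controls.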

[5] = Potency index, ratio of IC50 for ethacrynic acid to IC50 for test compound for cytotoxic activity against human SF188 cells assessed as inhibition of cell proliferation incubated for 72 hrs by MTT assay; format: functional, SF-188
[6] = system: HCT-116; test: Increase in p53 protein expression in wild type p53 expressing human HCT116 cells at 10 to 40 uM by Western blot method; format: functional, cell-based
How it was run: (§4)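 H1299 (p53-null), HCT116 (p53 wild type) and MDA-MB-231 (p53 mutant) cells were treated, then lysates were immunoblotted for p53, p21, PUMA and PARP. β-Actin served as loading control.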

[7] = system: MDA-MB-468; test: Potency index, ratio of IC50 for ethacrynic acid to IC50 for test compound for cytotoxic activity against human MDA-MB-468 cells assessed as inhibition of cell proliferation incubated for 72 hrs by MTT assay; format: functional
[8] = system: MDA-MB-231; test: Cytotoxic activity against human MDA-MB-231 cells assessed as inhibition of cell proliferation incubated for 72 hrs by MTT assay; format: functional, cell-based; settings: MDA-MB-231, 72 h
How it was run: (§5)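 MTT cell survival assay. IC50 is the concentration that inhibits tumour cell proliferation by 50%, read from cell survival curves. Values are given as mean ± SD of three independent experiments.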

[9] = system: NCI-H1299; test: Increase in p21'cip1 protein expression in p53 deficient human H1299 cells at 10 to 40 uM by Western blot method; format: functional, cell-based; how it was run: as §4
[10] = system: MDA-MB-231; test: Induction of ROS generation in human MDA-MB-231 cells at 20 and 40 uM incubated for 3 hrs by DCFDA staining based flow cytometry; format: functional, cell-based; how it was run: as §3
[11] = target: Glutathione S-transferase P (Homo sapiens) (UniProt P09211); test: Inhibition of GSTP1 in human MDA-MB-231 cells assessed as reduction in GST-pi activity pre-incubated for 3 hrs followed by chlorodinitrobenzene and reduced glutathione addition by photometric assay
[12] = system: MDA-MB-231; test: Potency index, ratio of IC50 for ethacrynic acid to IC50 for test compound for cytotoxic activity against human MDA-MB-231 cells assessed as inhibition of cell proliferation incubated for 72 hrs by MTT assay; format: functional
[13] = system: MCF7; test: Potency index, ratio of IC50 for ethacrynic acid to IC50 for test compound for cytotoxic activity against human MCF7 cells assessed as inhibition of cell proliferation incubated for 72 hrs by MTT assay; format: functional
[14] = target: Glutathione S-transferase P (Homo sapiens) (UniProt P09211); test: Inhibition of GSTP1 in human HCT116 cells assessed as reduction in GST-pi activity pre-incubated for 3 hrs followed by chlorodinitrobenzene and reduced glutathione addition by photometric assay; settings: HCT-116
[15] = system: HT-29; test: Cytotoxic activity against human HT-29 cells assessed as inhibition of cell proliferation incubated for 72 hrs by MTT assay; format: functional, cell-based; settings: HT-29, 72 h; how it was run: as §5
[16] = system: HCT-116; test: Increase in cleaved PARP protein expression in wild type p53 expressing human HCT116 cells at 10 to 40 uM by Western blot method; format: functional, cell-based; how it was run: as §4
[17] = system: Mus musculus; test: Toxic diuretic effect in 12 hrs fasted CD1 mouse assessed as increase in urine output at 10 mg/kg, ip measured 6 to 24 hrs post dose relative to untreated control; format: toxicity, organism-based; settings: in vivo
How it was run: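 Female CD-1 mice fasted 12 h, then given compound IP at 10 mg/kg in PEG/EtOH/H2O (54:14:32). Vehicle control group included. Mice were housed singly in metabolic cages with free access to water. Voided urine was collected in graduated tubes under the cages over 0–6 h and 6–24 h after injection.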

[18] = Cytotoxic activity against human GBM10 cells assessed as inhibition of cell proliferation incubated for 72 hrs by MTT assay; format: functional, cell-based; settings: GBM10, 72 h; how it was run: as §5
[19] = system: NCI-H1299; test: Induction of ROS generation in human H1299 cells at 20 and 40 uM incubated for 3 hrs by DCFDA staining based flow cytometry; format: functional, cell-based; how it was run: as §3
[20] = system: HCT-116; test: Induction of ROS generation in human HCT116 cells at 20 and 40 uM incubated for 3 hrs after pre-incubation with 3 mM NAC for 1 hr by DCFDA staining based flow cytometry; format: functional, cell-based; how it was run: as §3
[21] = system: HCT-116; test: Increase in p21'cip1 protein expression in wild type p53 expressing human HCT116 cells at 10 to 40 uM by Western blot method; format: functional, cell-based; how it was run: as §4
[22] = Cytotoxic activity against human HCT116 cells assessed as inhibition of cell proliferation incubated for 72 hrs by MTT assay; format: functional, cell-based; settings: HCT-116, 72 h; how it was run: as §5
[23] = system: HT-29; test: Potency index, ratio of IC50 for ethacrynic acid to IC50 for test compound for cytotoxic activity against human HT-29 cells assessed as inhibition of cell proliferation incubated for 72 hrs by MTT assay; format: functional; how it was run: as §1
[24] = system: HCT-116; test: Induction of cell cycle arrest in wild type p53 expressing human HCT116 cells assessed as accumulation at G2/M phase incubated for 24 hrs by propidium iodide staining based flow cytometry; format: functional
[25] = system: Mus musculus; test: Toxicity in mouse assessed as induction of weight loss at 120 mg/kg/week for 2 weeks; format: organism-based; settings: in vivo, 336 h
[26] = system: MDA-MB-231; test: Increase in p21'cip1 protein expression in p53 mutant expressing human MDA-MB-231 cells at 10 to 40 uM by Western blot method; format: functional, cell-based; how it was run: as §4
[27] = Cytotoxic activity against human MCF10A cells assessed as inhibition of cell proliferation incubated for 72 hrs by MTT assay; format: cell-based; settings: mcf-10a; how it was run: as §5
[28] = Cytotoxic activity against human SF188 cells assessed as inhibition of cell proliferation incubated for 72 hrs by MTT assay; format: functional, cell-based; settings: SF-188, 72 h; how it was run: as §5
[29] = system: MDA-MB-231; test: Increase in p53 protein expression in p53 mutant expressing human MDA-MB-231 cells at 10 to 40 uM by Western blot method; format: functional, cell-based; how it was run: as §4
[30] = system: HCT-116; test: Reduction in cellular total thiol levels in human HCT116 cells incubated for 3 hrs by Ellman's reagent based assay; format: functional, cell-based; how it was run: as §2
[31] = system: MDA-MB-231; test: Increase in cleaved PARP protein expression in p53 mutant expressing human MDA-MB-231 cells at 10 to 40 uM by Western blot method; format: functional, cell-based; how it was run: as §4
[32] = system: NCI-H1299; test: Increase in PUMA protein expression in p53 deficient human H1299 cells at 10 to 40 uM by Western blot method; format: functional, cell-based; how it was run: as §4

Glutathione S-transferase P (Homo sapiens), sequence (P09211 2-210 limits assumed): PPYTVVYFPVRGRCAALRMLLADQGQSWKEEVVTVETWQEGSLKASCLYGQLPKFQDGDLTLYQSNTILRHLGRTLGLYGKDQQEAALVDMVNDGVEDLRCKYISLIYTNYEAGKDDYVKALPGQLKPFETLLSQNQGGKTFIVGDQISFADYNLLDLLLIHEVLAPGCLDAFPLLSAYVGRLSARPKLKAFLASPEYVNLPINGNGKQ

C=C(CC)C(=O)c1ccc(OCC(=O)N[C@@H]2[C@@H](O)[C@H](O)[C@@H](CO)O[C@H]2O)c(Cl)c1Cl
Ratio IC50 [1]: 3
Activity [2]: Dose-dependent effect
Imax [3]: 58%
Activity [4]: Active
Ratio IC50 [5]: 3
Activity [6]: Active
Ratio IC50 [7]: 3
pIC50 [8]: 4.91
Activity [9]: Active
Activity [10]: Active
Activity [11]: Dose-dependent effect
Ratio IC50 [12]: 3
Ratio IC50 [13]: 3
Activity [14]: Dose-dependent effect
pIC50 [15]: 4.66
Activity [16]: Active
Activity [17]: Non-toxic
pIC50 [18]: 4.82
Activity [19]: Active
Activity [20]: inactive
Activity [21]: Active
pIC50 [22]: 4.99
Ratio IC50 [23]: 3
Activity [24]: Dose-dependent effect
Activity [25]: Non-toxic
Activity [26]: Active
Activity [27]: Non-toxic
pIC50 [28]: 4.91
Activity [29]: Active
Activity [30]: Dose-dependent effect
Activity [31]: Active
Activity [32]: Active
